# Measured values as given in ChEMBL document CHEMBL1932999, “Increased susceptibility to resveratrol of Helicobacter pylori strains isolated from patients with gastric carcinoma” (2011).
# Assays:
# Helicobacter pylori [1] = experiment: Antibacterial activity against CagA-expressing Helicobacter pylori 10Kb isolated from gastric carcinoma patient after 48 hrs compound exposure followed by incubation on Columbia-blood agar plate for 3 to 5 days; type: functional
# Outline: (§1)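 Compound dissolved in water with 4% DMSO, filter-sterilized, and serially twofold diluted in Brucella broth with 10% bovine fetal serum. Inoculum from 48 h microaerobic Brucella agar-BFS cultures, added at approximately 10^6 CFU/mL final. Broth incubated microaerobically at 37 °C for 24 or 48 h, then each dilution subcultured onto Columbia-blood agar. MBC is the lowest concentration with no growth on subculture. Triplicate; mean ± SD.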
# Helicobacter pylori [2] = experiment: Antibacterial activity against CagA-expressing Helicobacter pylori 17C7 isolated from gastric carcinoma patient after 48 hrs compound exposure followed by incubation on Columbia-blood agar plate for 3 to 5 days; type: functional; outline: as §1
# Helicobacter pylori [3] = experiment: Antibacterial activity against CagA-expressing Helicobacter pylori 18C7 isolated from gastric carcinoma patient after 48 hrs compound exposure followed by incubation on Columbia-blood agar plate for 3 to 5 days; type: functional; outline: as §1
# Helicobacter pylori [4] = experiment: Antibacterial activity against CagA-expressing Helicobacter pylori 4Cb isolated from gastric carcinoma patient after 48 hrs compound exposure followed by incubation on Columbia-blood agar plate for 3 to 5 days; type: functional; outline: as §1
# Helicobacter pylori [5] = experiment: Antibacterial activity against CagA-expressing Helicobacter pylori 3Cb isolated from gastric carcinoma patient after 48 hrs compound exposure followed by incubation on Columbia-blood agar plate for 3 to 5 days; type: functional; outline: as §1
# Helicobacter pylori [6] = experiment: Antibacterial activity against CagA-expressing Helicobacter pylori 1C1 isolated from gastric carcinoma patient after 48 hrs compound exposure followed by incubation on Columbia-blood agar plate for 3 to 5 days; type: functional; outline: as §1
# Helicobacter pylori [7] = experiment: Antibacterial activity against CagA-expressing Helicobacter pylori 2Ca isolated from gastric carcinoma patient after 48 hrs compound exposure followed by incubation on Columbia-blood agar plate for 3 to 5 days; type: functional; outline: as §1
# Helicobacter pylori [8] = experiment: Bactericidal activity against CagA-deficient Helicobacter pylori G50 isolated from chronic gastritis patient compound exposure followed by incubation on Columbia-blood agar plate for 3 to 5 days; type: functional, organism-based; settings: TDE = time-dependent effect
# Outline: (§2)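 Broth microdilution MBC against clinical H. pylori isolates (cagA by PCR; stocks kept frozen in Columbia broth with 20% glycerol). Compound dissolved in water with 4% DMSO, filter-sterilized, double diluted in Brucella broth with 10% fetal bovine serum. Inoculum about 10^6 CFU/mL from 48 h microaerobic Brucella agar-BFS cultures. Plates held microaerobically at 37 °C for 24 and 48 h. Each well was then spotted onto Columbia-blood agar for 3-5 days. MBC is the lowest concentration giving no regrowth. Triplicate, mean ± SD.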
# Helicobacter pylori [9] = experiment: Bactericidal activity against CagA-deficient Helicobacter pylori G21b isolated from chronic gastritis patient compound exposure followed by incubation on Columbia-blood agar plate for 3 to 5 days; type: functional, organism-based; settings: TDE = time-dependent effect; outline: as §2
# Helicobacter pylori [10] = experiment: Bactericidal activity against CagA-deficient Helicobacter pylori G104 isolated from chronic gastritis patient compound exposure followed by incubation on Columbia-blood agar plate for 3 to 5 days; type: functional, organism-based; settings: TDE = time-dependent effect; outline: as §2
# Helicobacter pylori [11] = experiment: Bactericidal activity against CagA-deficient Helicobacter pylori Ba142 isolated from chronic gastritis patient compound exposure followed by incubation on Columbia-blood agar plate for 3 to 5 days; type: functional, organism-based; settings: TDE = time-dependent effect; outline: as §2
# Helicobacter pylori [12] = experiment: Bactericidal activity against CagA-deficient Helicobacter pylori NS23 isolated from chronic gastritis patient compound exposure followed by incubation on Columbia-blood agar plate for 3 to 5 days; type: functional, organism-based; settings: TDE = time-dependent effect; outline: as §2
# Helicobacter pylori [13] = experiment: Bactericidal activity against CagA-deficient Helicobacter pylori 328 KM isolated from chronic gastritis patient compound exposure followed by incubation on Columbia-blood agar plate for 3 to 5 days; type: functional, organism-based; settings: TDE = time-dependent effect; outline: as §2
# Helicobacter pylori [14] = experiment: Bactericidal activity against CagA-deficient Helicobacter pylori G12 isolated from chronic gastritis patient compound exposure followed by incubation on Columbia-blood agar plate for 3 to 5 days; type: functional, organism-based; settings: TDE = time-dependent effect; outline: as §2
# Helicobacter pylori [15] = experiment: Bactericidal activity against CagA-deficient Helicobacter pylori G204 isolated from chronic gastritis patient compound exposure followed by incubation on Columbia-blood agar plate for 3 to 5 days; type: functional, organism-based; settings: TDE = time-dependent effect; outline: as §2
# Helicobacter pylori [16] = experiment: Bactericidal activity against CagA-expressing Helicobacter pylori CCUG17874 isolated from chronic gastritis patient compound exposure followed by incubation on Columbia-blood agar plate for 3 to 5 days; type: functional, organism-based; settings: TDE = time-dependent effect; outline: as §2
# Helicobacter pylori [17] = experiment: Bactericidal activity against CagA-expressing Helicobacter pylori MDO21 isolated from chronic gastritis patient compound exposure followed by incubation on Columbia-blood agar plate for 3 to 5 days; type: functional, organism-based; settings: TDE = time-dependent effect; outline: as §2
# Helicobacter pylori [18] = experiment: Bactericidal activity against CagA-expressing Helicobacter pylori MD6 isolated from chronic gastritis patient compound exposure followed by incubation on Columbia-blood agar plate for 3 to 5 days; type: functional, organism-based; settings: TDE = time-dependent effect; outline: as §2
# Helicobacter pylori [19] = experiment: Bactericidal activity against CagA-expressing Helicobacter pylori 328 isolated from chronic gastritis patient compound exposure followed by incubation on Columbia-blood agar plate for 3 to 5 days; type: functional, organism-based; settings: TDE = time-dependent effect; outline: as §2
# Helicobacter pylori [20] = experiment: Bactericidal activity against CagA-expressing Helicobacter pylori G27 isolated from chronic gastritis patient compound exposure followed by incubation on Columbia-blood agar plate for 3 to 5 days; type: functional; settings: TDE = time-dependent effect; outline: as §2
# Helicobacter pylori [21] = experiment: Bactericidal activity against CagA-expressing Helicobacter pylori Ma01 isolated from chronic gastritis patient compound exposure followed by incubation on Columbia-blood agar plate for 3 to 5 days; type: functional, organism-based; settings: TDE = time-dependent effect; outline: as §2
# Helicobacter pylori [22] = experiment: Bactericidal activity against CagA-expressing Helicobacter pylori SI10 isolated from chronic gastritis patient compound exposure followed by incubation on Columbia-blood agar plate for 3 to 5 days; type: functional, organism-based; settings: TDE = time-dependent effect; outline: as §2
# Helicobacter pylori [23] = experiment: Bactericidal activity against CagA-expressing Helicobacter pylori G39 isolated from chronic gastritis patient compound exposure followed by incubation on Columbia-blood agar plate for 3 to 5 days; type: functional, organism-based; settings: TDE = time-dependent effect; outline: as §2
# Helicobacter pylori [24] = experiment: Bactericidal activity against CagA-expressing Helicobacter pylori G20 isolated from chronic gastritis patient compound exposure followed by incubation on Columbia-blood agar plate for 3 to 5 days; type: functional, organism-based; settings: TDE = time-dependent effect; outline: as §2
# Helicobacter pylori [25] = experiment: Antibacterial activity against CagA-expressing Helicobacter pylori 3Cb isolated from gastric carcinoma patient after 24 hrs compound exposure followed by incubation on Columbia-blood agar plate for 3 to 5 days; type: functional; outline: as §1
# Helicobacter pylori [26] = experiment: Antibacterial activity against CagA-expressing Helicobacter pylori 1C1 isolated from gastric carcinoma patient after 24 hrs compound exposure followed by incubation on Columbia-blood agar plate for 3 to 5 days; type: functional; outline: as §1
# Helicobacter pylori [27] = experiment: Antibacterial activity against CagA-expressing Helicobacter pylori 2Ca isolated from gastric carcinoma patient after 24 hrs compound exposure followed by incubation on Columbia-blood agar plate for 3 to 5 days; type: functional; outline: as §1
# Helicobacter pylori [28] = experiment: Antibacterial activity against CagA-deficient Helicobacter pylori G50 isolated from chronic gastritis patient after 48 hrs compound exposure followed by incubation on Columbia-blood agar plate for 3 to 5 days; type: functional; outline: as §1
# Helicobacter pylori [29] = experiment: Antibacterial activity against CagA-deficient Helicobacter pylori G21b isolated from chronic gastritis patient after 48 hrs compound exposure followed by incubation on Columbia-blood agar plate for 3 to 5 days; type: functional; outline: as §1
# Helicobacter pylori [30] = experiment: Antibacterial activity against CagA-deficient Helicobacter pylori G104 isolated from chronic gastritis patient after 48 hrs compound exposure followed by incubation on Columbia-blood agar plate for 3 to 5 days; type: functional; outline: as §1
# Helicobacter pylori [31] = experiment: Antibacterial activity against CagA-deficient Helicobacter pylori Ba142 isolated from chronic gastritis patient after 48 hrs compound exposure followed by incubation on Columbia-blood agar plate for 3 to 5 days; type: functional; outline: as §1
# Helicobacter pylori [32] = experiment: Antibacterial activity against CagA-deficient Helicobacter pylori NS23 isolated from chronic gastritis patient after 48 hrs compound exposure followed by incubation on Columbia-blood agar plate for 3 to 5 days; type: functional; outline: as §1
# Helicobacter pylori [33] = experiment: Antibacterial activity against CagA-deficient Helicobacter pylori 328 KM isolated from chronic gastritis patient after 48 hrs compound exposure followed by incubation on Columbia-blood agar plate for 3 to 5 days; type: functional; outline: as §1
# Helicobacter pylori [34] = experiment: Antibacterial activity against CagA-deficient Helicobacter pylori G12 isolated from chronic gastritis patient after 48 hrs compound exposure followed by incubation on Columbia-blood agar plate for 3 to 5 days; type: functional; outline: as §1
structure (smiles),measurement,setting,value
Oc1ccc(/C=C/c2cc(O)cc(O)c2)cc1 [RESVERATROL],MBC,Helicobacter pylori [1],147 µg/mL
same,MBC,Helicobacter pylori [2],37 µg/mL
same,MBC,Helicobacter pylori [3],37 µg/mL
same,MBC,Helicobacter pylori [4],147 µg/mL
same,MBC,Helicobacter pylori [5],40 µg/mL
same,MBC,Helicobacter pylori [6],80 µg/mL
same,MBC,Helicobacter pylori [7],160 µg/mL
same,Activity,Helicobacter pylori [8],tde
same,Activity,Helicobacter pylori [9],tde
same,Activity,Helicobacter pylori [10],tde
same,Activity,Helicobacter pylori [11],tde
same,Activity,Helicobacter pylori [12],tde
same,Activity,Helicobacter pylori [13],tde
same,Activity,Helicobacter pylori [14],tde
same,Activity,Helicobacter pylori [15],tde
same,Activity,Helicobacter pylori [16],tde
same,Activity,Helicobacter pylori [17],tde
same,Activity,Helicobacter pylori [18],tde
same,Activity,Helicobacter pylori [19],tde
same,Activity,Helicobacter pylori [20],tde
same,Activity,Helicobacter pylori [21],tde
same,Activity,Helicobacter pylori [22],tde
same,Activity,Helicobacter pylori [23],tde
same,Activity,Helicobacter pylori [24],tde
same,MBC,Helicobacter pylori [25],40 µg/mL
same,MBC,Helicobacter pylori [26],80 µg/mL
same,MBC,Helicobacter pylori [27],160 µg/mL
same,MBC,Helicobacter pylori [28],295 µg/mL
same,MBC,Helicobacter pylori [29],295 µg/mL
same,MBC,Helicobacter pylori [30],295 µg/mL
same,MBC,Helicobacter pylori [31],295 µg/mL
same,MBC,Helicobacter pylori [32],147 µg/mL
same,MBC,Helicobacter pylori [33],147 µg/mL
same,MBC,Helicobacter pylori [34],324 µg/mL
